What was measured:
[1] = target: Opioid receptors; mu & delta (Homo sapiens) (UniProt P41143+P35372); experiment: Relative affinity for delta and mu opioid receptors; assay type: protein assay
Mu-type opioid receptor [2] = target: T1, Mu-type opioid receptor (Homo sapiens, UniProt P35372); experiment: Efficacy for Opioid receptor mu 1-mediated [35S]GTP-gamma-S incorporation into CHO membrane preparations; assay type: functional
[3] = target: Opioid receptors; mu & kappa (Homo sapiens) (UniProt P41145+P35372); experiment: Relative affinity for kappa 1 and mu opioid receptors; assay type: protein assay
Opioid receptors; mu & kappa (Homo sapiens), sequence (P35372 whole entry, looked up): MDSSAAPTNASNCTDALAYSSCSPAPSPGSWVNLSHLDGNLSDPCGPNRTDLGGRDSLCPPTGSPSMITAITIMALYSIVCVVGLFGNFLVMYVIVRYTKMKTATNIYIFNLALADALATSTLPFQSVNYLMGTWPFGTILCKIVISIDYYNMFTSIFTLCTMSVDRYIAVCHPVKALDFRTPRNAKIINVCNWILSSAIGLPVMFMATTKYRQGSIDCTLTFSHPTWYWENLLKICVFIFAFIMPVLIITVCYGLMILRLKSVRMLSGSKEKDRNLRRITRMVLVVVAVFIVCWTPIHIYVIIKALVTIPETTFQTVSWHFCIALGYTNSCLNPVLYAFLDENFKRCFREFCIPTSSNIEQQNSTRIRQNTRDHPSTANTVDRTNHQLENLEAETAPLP
Opioid receptors; mu & kappa (Homo sapiens), sequence (P41145 whole entry, looked up): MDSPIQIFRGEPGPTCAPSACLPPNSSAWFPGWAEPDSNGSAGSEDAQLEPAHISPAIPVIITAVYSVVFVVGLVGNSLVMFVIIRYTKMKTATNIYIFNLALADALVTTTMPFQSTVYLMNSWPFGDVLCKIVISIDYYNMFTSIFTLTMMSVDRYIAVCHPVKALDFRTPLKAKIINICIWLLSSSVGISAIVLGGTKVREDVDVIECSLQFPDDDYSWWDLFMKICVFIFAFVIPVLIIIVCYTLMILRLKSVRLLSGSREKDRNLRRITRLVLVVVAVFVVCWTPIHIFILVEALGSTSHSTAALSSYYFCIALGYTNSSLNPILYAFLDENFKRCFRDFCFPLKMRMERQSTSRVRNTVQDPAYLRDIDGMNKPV
Method in brief: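 Ratio of Ki at KOR, from 3H-U-69,593 competition in guinea pig cerebellum, to Ki at MOR, from 3H-DAMGO competition on hMOR-1 in CHO cells.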

[4] = target: Delta-type opioid receptor (Homo sapiens, UniProt P41143); experiment: Displacement of [3H]diprenorphine from human Opioid receptor delta 1 epressing HEK293 cells; assay type: cell-based
Delta-type opioid receptor, sequence (P41143 whole entry): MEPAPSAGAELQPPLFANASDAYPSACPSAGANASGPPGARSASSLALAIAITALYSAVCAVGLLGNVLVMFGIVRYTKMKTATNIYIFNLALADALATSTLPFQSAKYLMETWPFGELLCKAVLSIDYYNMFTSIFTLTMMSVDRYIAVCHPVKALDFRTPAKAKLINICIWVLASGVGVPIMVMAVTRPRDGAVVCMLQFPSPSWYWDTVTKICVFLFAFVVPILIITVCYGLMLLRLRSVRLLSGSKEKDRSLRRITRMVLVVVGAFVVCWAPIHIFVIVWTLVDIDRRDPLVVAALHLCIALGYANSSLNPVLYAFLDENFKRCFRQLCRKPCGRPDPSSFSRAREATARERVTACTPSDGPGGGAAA
Method in brief: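 Human DOR-1 stably transfected into HEK-293 cells; competition binding against 3H-diprenorphine. Mean ± SD of duplicate measurements.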

[5] = target: Kappa-type opioid receptor (Cavia porcellus, UniProt P41144); experiment: Displacement of 3H-U-69,593 from Opioid receptor kappa 1 in guinea pig cerebellum preparation; assay type: tissue-based
Kappa-type opioid receptor, sequence (P41144 whole entry): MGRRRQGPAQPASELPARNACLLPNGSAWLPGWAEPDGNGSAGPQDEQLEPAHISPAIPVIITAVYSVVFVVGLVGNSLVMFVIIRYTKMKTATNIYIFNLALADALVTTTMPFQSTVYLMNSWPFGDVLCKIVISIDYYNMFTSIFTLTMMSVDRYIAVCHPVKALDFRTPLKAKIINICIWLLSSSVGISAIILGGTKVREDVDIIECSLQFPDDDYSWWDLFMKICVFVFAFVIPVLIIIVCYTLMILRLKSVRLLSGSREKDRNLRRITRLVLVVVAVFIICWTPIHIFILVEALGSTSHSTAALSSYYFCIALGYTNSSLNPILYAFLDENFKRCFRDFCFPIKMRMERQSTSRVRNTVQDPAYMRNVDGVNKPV

Mu-type opioid receptor [6] = target: T1, Mu-type opioid receptor; experiment: Displacement of [3H]DAMGO from human Opioid receptor mu 1 expressing CHO cells; assay type: cell-based
Mu-type opioid receptor [7] = target: T1, Mu-type opioid receptor; experiment: Compound tested at 10 uM for the ability to induce Opioid receptor mu 1-mediated binding of [35S]GTP-gamma-S to G proteins in CHO membrane preparations; assay type: functional, cell membranes
Method in brief: (§1)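 Human MOR-1 stably transfected into CHO cells; membrane preparations incubated with GDP and test compound at 10 µM. Specific [35S]GTP-γ-S binding to G proteins is expressed as a percentage of DAMGO-induced specific binding. Mean ± SD of quadruplicate measurements.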

Mu-type opioid receptor [8] = target: T1, Mu-type opioid receptor; experiment: Specific binding of GTP-gamma -35S to G proteins in CHO membrane preparation stably transfected with human Opioid receptor mu 1 in the presence of GDP and 10 uM compound; assay type: cell membranes; method in brief: as §1

T1 sequence (P35372 whole entry): as the sequence (P35372 whole entry, looked up) above
Opioid receptors; mu & delta (Homo sapiens), sequence (P35372 whole entry, looked up): as above
Opioid receptors; mu & delta (Homo sapiens), sequence (P41143 whole entry, looked up): as the sequence (P41143 whole entry) above

Row | Structure (SMILES) | Ratio [1] | GTP-gamma35S bound (Mu-type opioid receptor [2]) | Ratio [3] | Ki [4] | Ki [5] | Ki (Mu-type opioid receptor [6]) | EC50 (Mu-type opioid receptor [7]) | GTP-gamma35S bound (Mu-type opioid receptor [8]) | Ki ([4]; hek293) | Ki (Mu-type opioid receptor [6]; cho)
1 | Cc1cc(O)cc(C)c1C[C@H](N)[C@@H](O)C/C=C/[C@@H](O)[C@H](Cc1ccccc1)C(=O)N[C@@H](Cc1ccccc1)C(N)=O | 190 | 32% | 41 | 230 nM | 50 nM | 1.2 nM |  |  |  | 
2 | Cc1cc(O)cc(C)c1C[C@H](N)[C@@H](O)C/C=C/[C@@H](O)[C@H](Cc1ccccc1)C(=O)NCCc1ccccc1 | 190 | 52% | 94 | 119 nM | 60 nM | 0.64 nM |  |  |  | 
3 | Cc1cc(O)cc(C)c1C[C@H](N)[C@H](O)C/C=C/[C@H](O)[C@@H](Cc1ccccc1)C(=O)NCCc1ccccc1 | 510 | 49% | 210 | 123 nM | 51 nM | 0.24 nM | 49 nM |  |  | 
4 | Cc1cc(O)cc(C)c1C[C@H](N)[C@@H](O)C/C=C/[C@H](O)[C@@H](Cc1ccccc1)C(=O)O[C@@H](Cc1ccccc1)C(N)=O | 46 | 47% | 280 | 21 nM | 126 nM |  |  |  |  | 
5 | Cc1cc(O)cc(C)c1C[C@H](N)[C@@H](O)C/C=C/[C@H](O)[C@@H](Cc1ccccc1)C(=O)O[C@H](CO)Cc1ccccc1 | 39 |  | 190 | 17 nM | 85 nM | 0.44 nM |  | 62% |  | 
6 | Cc1cc(O)cc(C)c1C[C@H](N)[C@@H](O)C/C=C/[C@@H](O)[C@@H](Cc1ccccc1)C(=O)NCCc1ccccc1 | 70 | 48% | 170 | 26 nM | 64 nM | 0.37 nM |  |  |  | 
7 | Cc1cc(O)cc(C)c1C[C@H](N)[C@@H](O)C/C=C/[C@H](O)[C@@H](Cc1ccccc1)C(=O)OCCc1ccccc1 |  | 79% |  | 56 nM |  | 0.24 nM | 4.2 nM |  |  | 
8 | NC(=O)[C@H](Cc1ccccc1)NC(=O)[C@H](Cc1ccccc1)NC(=O)[C@H]1CCCN1C(=O)[C@@H](N)Cc1ccccc1 | […] | 100% | […] |  |  |  |  |  |  | 
9 | Cc1cc(O)cc(C)c1C[C@H](N)[C@@H](O)C/C=C/[C@H](O)[C@@H](Cc1ccccc1)C(=O)N[C@@H](Cc1ccccc1)C(N)=O | 230 | 35% | 130 | 40 nM | 22 nM | 0.17 nM |  |  |  | 
10 | Cc1cc(O)cc(C)c1C[C@H](N)[C@@H](O)C/C=C/[C@H](O)[C@@H](Cc1ccccc1)C(=O)NCCc1ccccc1 | 340 | 40% | 140 | 99 nM | 42 nM | 0.29 nM |  |  |  | 
11 | Cc1cc(O)cc(C)c1C[C@H](N)[C@@H](O)C/C=C/[C@H](O)[C@@H](Cc1ccccc1)C(=O)N[C@H](CO)Cc1ccccc1 | 340 | 44% | 430 | 54 nM | 69 nM | 0.16 nM |  |  |  | 
12 | Cc1cc(O)cc(C)c1C[C@H](N)[C@H](O)C/C=C/[C@H](O)[C@@H](Cc1ccccc1)C(=O)N[C@@H](Cc1ccccc1)C(N)=O | 38 | 14% | 13 | 46 nM | 15 nM | 1.2 nM |  |  |  | 
13 | Cc1cc(O)cc(C)c1C[C@H](N)[C@H](O)C/C=C/[C@@H](O)[C@@H](Cc1ccccc1)C(=O)N[C@@H](Cc1ccccc1)C(N)=O | 53 | 43% | 16 | 85 nM | 25 nM | 1.6 nM |  |  |  | 
14 | Cc1cc(O)cc(C)c1C[C@H](N)[C@@H](O)C/C=C/[C@@H](O)[C@@H](Cc1ccccc1)C(=O)N[C@@H](Cc1ccccc1)C(N)=O | 86 | 75% | 49 | 36 nM | 21 nM | 0.42 nM | 7.9 nM |  |  | 
15 | NC(=O)[C@H](Cc1ccccc1)NC(=O)[C@H](Cc1ccccc1)NC(=O)[C@@H]1CCCN1C(=O)[C@@H](N)Cc1ccccc1 |  |  |  |  | 10400 nM |  | 31 nM |  | […] | 0.69 nM
16 | Cc1cc(O)cc(C)c1C[C@H](N)[C@H](O)C/C=C/[C@@H](O)[C@@H](Cc1ccccc1)C(=O)NCCc1ccccc1 | 91 | 27% | 96 | 66 nM | 69 nM | 0.72 nM |  |  |  | 

Reference: ChEMBL document CHEMBL1145973 (J Med Chem, 2003)
